Article PMC5604209 (Journal of Cancer, 2017)

Experiments:
K562 cells [1] = assay: Apoptosis by Annexin V / 7-AAD flow cytometry; type: cell-based, human; conditions: 10 μM, 24 hours
Summary of the method: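 K562 cells treated 24 h at 37 °C with test compound (0.1, 1.0 or 10 μM) or 0.1% DMSO. Cells were washed twice in PBS and resuspended in binding buffer with PE-Annexin V and 7-AAD for 15 min at RT in the dark. They were then diluted in binding buffer and read on a Guava flow cytometer. Early and late apoptotic fractions were scored.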

SMMC-7721 = assay: Cell proliferation assay; type: cell-based; conditions: Homo sapiens, SMMC-7721, 72 h, read-out: Cell growth inhibition IC50
Summary of the method: (§1)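 Cells were grown in DMEM or RPMI-1640 with 10% FBS and penicillin/streptomycin at 37 °C, 5% CO2. PBMC were isolated on Ficoll-Paque, and Ba/F3 Bcr-Abl lines were stably transfected. Cells were seeded at low density. DMSO stocks were 3-fold diluted from 10 mM to 0.3 nM, then into serum-free medium before addition. After 72 h, CellTiter-Glo (adherent; RT 10 min) or CellTiter-Blue (suspension; 4 h) was read. IC50 is the mean of three independent duplicate experiments.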

phosphorylation of Crkl = assay: Western blot, K562 and KU812 cells; type: cell-based, human; conditions: 100 nM, 1 hour
Summary of the method: (§2)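 K562 or KU812 cells (1×10⁶ per well) were plated overnight at 37 °C, 5% CO2. They were treated 1 h with a concentration series, or with 100 nM for 0–24 h; 0.1% DMSO served as control. BCA-normalized lysates were run on 10% SDS-PAGE and transferred to PVDF. Blots were blocked in TBS-0.1% Tween-20 with 5% BSA, then probed with phospho-specific primaries (2 h RT or 4 °C overnight) and HRP anti-rabbit (1 h RT). Detection was by ECL.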

K562 xenograft = assay: K562 tumor xenograft in nude mice; type: in vivo; conditions: for tumor growth inhibition: p < 0.05
Summary of the method: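 Female athymic nude mice (5–6 weeks) were implanted subcutaneously in the right flank with K562 cells in 100 µL serum-free medium. Once tumors reached about 150–300 mm³, mice were randomized (10 per group) to vehicle or test compound at 5, 15 or 45 mg/kg by daily oral gavage. Caliper volume (w²×l)/2 and body weight were recorded every 2–3 days. TGI was taken versus vehicle, with t-test.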

Abl (T315I) = Abl (T315I) (Homo sapiens, UniProt P00519, T315I); assay: HTRF kinase enzyme assay; type: biochemical
K562 cells [2] = assay: Cell cycle by propidium; type: cell-based, human; conditions: 1 nM, 24 hours
Summary of the method: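 After 24 h exposure of K562 cells to test compound or DMSO, cells were washed in cold PBS and fixed overnight in ice-cold 70% ethanol. They were stained 1 h at 37 °C in PBS with 0.25 mg/mL RNase and 0.025 mg/mL propidium iodide. Cells were read on a Guava flow cytometer, and G1, S and G2/M fractions were quantified.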

KU812 xenograft = assay: KU812 tumor xenograft in nude mice; type: in vivo; conditions: 30 mg/kg QD; for treated mice with complete tumor regression: p < 0.01
Ba/F3-Bcr-abl^T315I = assay: Cell proliferation assay; type: cell-based, murine; conditions: Mus musculus, 72 h, read-out: Cell growth inhibition IC50
Summary of the method: as §1

PDGFRβ = PDGFRβ (Homo sapiens, UniProt P09619); assay: HTRF kinase enzyme assay; type: biochemical
Chain of PDGFRβ (P09619 33-1106): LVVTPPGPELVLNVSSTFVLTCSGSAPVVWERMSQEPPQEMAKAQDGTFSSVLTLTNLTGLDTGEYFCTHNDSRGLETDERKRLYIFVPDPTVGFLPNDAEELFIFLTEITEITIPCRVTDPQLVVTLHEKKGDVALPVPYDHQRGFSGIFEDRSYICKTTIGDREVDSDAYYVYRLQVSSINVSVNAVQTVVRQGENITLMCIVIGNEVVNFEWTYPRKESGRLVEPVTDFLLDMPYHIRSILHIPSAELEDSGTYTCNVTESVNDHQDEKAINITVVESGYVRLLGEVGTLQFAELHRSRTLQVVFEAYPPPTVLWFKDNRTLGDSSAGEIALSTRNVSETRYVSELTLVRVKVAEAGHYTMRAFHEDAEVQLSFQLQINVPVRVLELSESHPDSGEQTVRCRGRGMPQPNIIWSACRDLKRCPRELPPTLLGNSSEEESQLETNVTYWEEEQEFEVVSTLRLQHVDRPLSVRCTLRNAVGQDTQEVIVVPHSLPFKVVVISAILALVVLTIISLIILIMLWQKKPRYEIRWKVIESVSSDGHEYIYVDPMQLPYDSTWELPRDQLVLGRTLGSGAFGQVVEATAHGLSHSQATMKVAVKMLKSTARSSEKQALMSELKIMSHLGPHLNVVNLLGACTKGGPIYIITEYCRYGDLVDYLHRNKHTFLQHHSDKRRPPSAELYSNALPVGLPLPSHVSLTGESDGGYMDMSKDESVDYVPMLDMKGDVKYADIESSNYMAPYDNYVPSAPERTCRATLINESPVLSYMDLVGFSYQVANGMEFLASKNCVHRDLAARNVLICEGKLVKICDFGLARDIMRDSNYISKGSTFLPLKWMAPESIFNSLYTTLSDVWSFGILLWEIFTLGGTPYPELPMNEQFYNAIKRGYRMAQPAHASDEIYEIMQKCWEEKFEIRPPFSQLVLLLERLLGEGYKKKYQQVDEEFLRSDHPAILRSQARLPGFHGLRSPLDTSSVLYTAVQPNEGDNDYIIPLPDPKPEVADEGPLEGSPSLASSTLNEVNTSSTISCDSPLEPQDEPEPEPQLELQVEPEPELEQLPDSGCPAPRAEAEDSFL
Summary of the method: (§3)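 Recombinant kinases were assayed by HTRF KinEASE-TK in 50 mM HEPES pH 7.0, 0.1 mM Na3VO4, 0.01% BSA, 5 mM MgCl2, 1 mM DTT. Compound was made as an 11-point 3-fold series from a 1 mM DMSO stock and mixed with kinase for 5 min. […] Anti-TK cryptate plus streptavidin-XL665 was added for 1 h at 23 °C before TR-FRET read-out. IC50 is the mean of three independent duplicate runs.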

Abl enzyme [3] = molecular target: T1, Abl enzyme (Homo sapiens, UniProt P00519); assay: Kinetic mechanism of inhibition versus ATP; type: biochemical
[4] = Pharmacokinetic studies in rats; type: in vivo; conditions: female, SD, rat, serum, po, 5 mg/kg
Summary of the method: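 Female SD rats (5–6 weeks) received a single 5 mg/kg oral dose. Blood was sampled serially from 2 min to 24 h, and serum was separated by centrifugation and stored at −80 °C. Serum levels were measured by LC-MS/MS, and T1/2, Tmax, Cmax and AUC0-INF were derived.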

[5] = molecular target: phosphorylation of Bcr-Abl (Homo sapiens, UniProt P00519+P11274); assay: Western blot, K562 and KU812 cells; type: cell-based; conditions: for phosphorylation of Bcr-Abl kinase: 1 hour
Summary of the method: as §2

HL-60 = assay: Cell proliferation assay; type: cell-based; conditions: Homo sapiens, HL-60, 72 h, read-out: Cell growth inhibition IC50
Summary of the method: as §1

EGFR = EGFR (Homo sapiens, UniProt P00533); assay: Kinase enzyme assay; type: biochemical
Chain of EGFR (P00533 25-1210): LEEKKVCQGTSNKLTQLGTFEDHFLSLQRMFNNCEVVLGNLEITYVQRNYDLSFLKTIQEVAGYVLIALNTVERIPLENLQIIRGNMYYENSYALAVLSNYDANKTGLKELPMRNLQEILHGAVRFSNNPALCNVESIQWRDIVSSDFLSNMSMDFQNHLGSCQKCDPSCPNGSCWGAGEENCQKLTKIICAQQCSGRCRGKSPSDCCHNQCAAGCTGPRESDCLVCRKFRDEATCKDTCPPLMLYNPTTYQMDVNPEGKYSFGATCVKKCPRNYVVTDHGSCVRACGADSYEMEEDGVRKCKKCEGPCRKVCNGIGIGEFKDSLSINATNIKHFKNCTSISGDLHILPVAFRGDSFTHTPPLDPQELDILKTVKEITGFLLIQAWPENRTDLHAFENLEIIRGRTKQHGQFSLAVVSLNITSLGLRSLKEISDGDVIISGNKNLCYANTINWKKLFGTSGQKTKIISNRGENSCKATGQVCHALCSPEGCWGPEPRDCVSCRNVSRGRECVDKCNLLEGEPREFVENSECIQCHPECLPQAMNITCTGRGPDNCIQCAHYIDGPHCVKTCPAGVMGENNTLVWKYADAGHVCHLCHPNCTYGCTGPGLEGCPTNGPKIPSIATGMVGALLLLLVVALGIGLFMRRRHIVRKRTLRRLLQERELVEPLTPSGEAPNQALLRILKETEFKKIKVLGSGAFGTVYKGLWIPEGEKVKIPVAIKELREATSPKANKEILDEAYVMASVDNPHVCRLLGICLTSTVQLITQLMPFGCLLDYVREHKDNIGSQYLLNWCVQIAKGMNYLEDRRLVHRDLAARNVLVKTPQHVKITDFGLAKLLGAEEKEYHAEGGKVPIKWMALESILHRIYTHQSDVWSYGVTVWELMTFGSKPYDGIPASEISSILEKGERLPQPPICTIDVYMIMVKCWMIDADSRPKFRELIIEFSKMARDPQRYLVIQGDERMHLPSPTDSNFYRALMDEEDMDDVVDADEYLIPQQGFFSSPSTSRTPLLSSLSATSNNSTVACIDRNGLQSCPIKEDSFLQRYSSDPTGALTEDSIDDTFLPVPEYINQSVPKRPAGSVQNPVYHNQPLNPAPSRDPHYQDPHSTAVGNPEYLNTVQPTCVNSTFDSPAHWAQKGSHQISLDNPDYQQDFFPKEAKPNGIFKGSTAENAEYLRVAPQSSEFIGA

[6] = test system: liver CYP450 enzymes (all tested enzymes); assay: Liver CYP450 enzyme inhibition; type: in vitro ADME
MKN-45 = assay: Cell proliferation assay; type: cell-based; conditions: Homo sapiens, MKN-45, 72 h, read-out: Cell growth inhibition IC50
Summary of the method: as §1

VEGFR2 = VEGFR2 (Homo sapiens, UniProt P35968); assay: HTRF kinase enzyme assay; type: biochemical
Chain of VEGFR2 (P35968 20-1356): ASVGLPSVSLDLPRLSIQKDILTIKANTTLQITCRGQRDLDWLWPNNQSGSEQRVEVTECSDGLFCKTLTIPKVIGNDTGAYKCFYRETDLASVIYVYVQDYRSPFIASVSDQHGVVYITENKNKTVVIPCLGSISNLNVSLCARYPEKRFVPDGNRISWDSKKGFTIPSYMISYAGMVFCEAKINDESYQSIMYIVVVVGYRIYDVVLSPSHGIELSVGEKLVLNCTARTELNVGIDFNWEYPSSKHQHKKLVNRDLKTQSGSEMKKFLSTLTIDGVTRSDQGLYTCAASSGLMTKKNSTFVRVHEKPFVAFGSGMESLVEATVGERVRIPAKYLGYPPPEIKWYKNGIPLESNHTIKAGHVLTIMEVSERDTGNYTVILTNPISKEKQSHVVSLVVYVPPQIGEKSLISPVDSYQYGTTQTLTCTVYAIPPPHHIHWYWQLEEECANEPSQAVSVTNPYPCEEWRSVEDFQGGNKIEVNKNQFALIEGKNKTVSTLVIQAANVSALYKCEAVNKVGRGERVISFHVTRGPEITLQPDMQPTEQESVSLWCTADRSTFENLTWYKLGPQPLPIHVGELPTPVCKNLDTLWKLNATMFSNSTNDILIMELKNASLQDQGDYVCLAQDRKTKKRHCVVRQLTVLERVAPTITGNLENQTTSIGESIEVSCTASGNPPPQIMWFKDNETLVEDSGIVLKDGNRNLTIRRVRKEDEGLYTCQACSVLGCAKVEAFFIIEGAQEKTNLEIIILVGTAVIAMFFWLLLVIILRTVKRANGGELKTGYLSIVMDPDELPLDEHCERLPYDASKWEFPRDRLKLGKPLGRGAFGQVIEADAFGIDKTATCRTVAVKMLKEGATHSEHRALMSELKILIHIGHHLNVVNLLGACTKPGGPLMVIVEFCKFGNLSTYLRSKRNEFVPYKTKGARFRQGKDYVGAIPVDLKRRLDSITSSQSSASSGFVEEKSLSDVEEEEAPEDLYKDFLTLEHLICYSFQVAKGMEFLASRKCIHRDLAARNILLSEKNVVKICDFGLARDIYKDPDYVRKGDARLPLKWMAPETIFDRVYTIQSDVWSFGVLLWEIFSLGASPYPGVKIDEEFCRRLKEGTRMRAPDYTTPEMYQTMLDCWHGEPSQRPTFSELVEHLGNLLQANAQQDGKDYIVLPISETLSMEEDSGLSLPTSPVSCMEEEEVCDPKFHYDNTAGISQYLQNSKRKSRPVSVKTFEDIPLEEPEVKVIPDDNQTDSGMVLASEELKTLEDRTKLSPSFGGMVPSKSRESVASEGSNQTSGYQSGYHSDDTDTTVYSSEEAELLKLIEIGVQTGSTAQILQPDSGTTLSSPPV
Summary of the method: as §3

[7] = test system: phosphorylation of Bcr-Abl and ERK1/2; assay: PK/PD in K562 xenograft model: Western blot of tumor samples; type: in vivo, nude mice; conditions: single oral dose 15 mg/kg, 2 hours
Summary of the method: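 K562 xenografts in nude mice were given a single oral dose of test compound (5 or 15 mg/kg). Tumors were harvested 2 h later, and lysates were probed by Western blot with antibodies to phospho-Bcr-Abl and phospho-ERK1/2.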

[8] = test system: phosphorylated ERK1/2 and STAT5; assay: Western blot, K562 and KU812 cells; type: cell-based, human
Summary of the method: as §2

PC-3 = assay: Cell proliferation assay; type: cell-based; conditions: Homo sapiens, PC-3, 72 h, read-out: Cell growth inhibition IC50
Summary of the method: as §1

Abl (WT) = Abl (WT) (Homo sapiens, UniProt P00519); assay: HTRF kinase enzyme assay; type: biochemical
Summary of the method: as §3

MV-4-11 = assay: Cell proliferation assay; type: cell-based; conditions: read-out: Cell growth inhibition IC50; MV-4-11, acute myeloid leukemia, 72 hours
Summary of the method: as §1

Abl enzyme [9] = molecular target: T1, Abl enzyme; assay: Time-dependent inhibition and reversibility; type: biochemical
[10] = PK/PD in K562 xenograft model: compound concentration in tumor; type: in vivo, nude mice; conditions: nude, mouse, tumor tissue, po, 15 mg/kg
Summary of the method: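 In nude mice bearing K562 xenografts, tumor tissue was collected 2 h after one oral dose (5 or 15 mg/kg) of test compound. Compound concentration in tumor samples was quantified by LC-MS/MS.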

Ba/F3-Bcr-abl^WT = assay: Cell proliferation assay; type: cell-based, murine; conditions: Mus musculus, 72 h, read-out: Cell growth inhibition IC50
Summary of the method: as §1

c-Kit = c-Kit (Homo sapiens, UniProt P10721); assay: HTRF kinase enzyme assay; type: biochemical
Chain of c-Kit (P10721 26-976): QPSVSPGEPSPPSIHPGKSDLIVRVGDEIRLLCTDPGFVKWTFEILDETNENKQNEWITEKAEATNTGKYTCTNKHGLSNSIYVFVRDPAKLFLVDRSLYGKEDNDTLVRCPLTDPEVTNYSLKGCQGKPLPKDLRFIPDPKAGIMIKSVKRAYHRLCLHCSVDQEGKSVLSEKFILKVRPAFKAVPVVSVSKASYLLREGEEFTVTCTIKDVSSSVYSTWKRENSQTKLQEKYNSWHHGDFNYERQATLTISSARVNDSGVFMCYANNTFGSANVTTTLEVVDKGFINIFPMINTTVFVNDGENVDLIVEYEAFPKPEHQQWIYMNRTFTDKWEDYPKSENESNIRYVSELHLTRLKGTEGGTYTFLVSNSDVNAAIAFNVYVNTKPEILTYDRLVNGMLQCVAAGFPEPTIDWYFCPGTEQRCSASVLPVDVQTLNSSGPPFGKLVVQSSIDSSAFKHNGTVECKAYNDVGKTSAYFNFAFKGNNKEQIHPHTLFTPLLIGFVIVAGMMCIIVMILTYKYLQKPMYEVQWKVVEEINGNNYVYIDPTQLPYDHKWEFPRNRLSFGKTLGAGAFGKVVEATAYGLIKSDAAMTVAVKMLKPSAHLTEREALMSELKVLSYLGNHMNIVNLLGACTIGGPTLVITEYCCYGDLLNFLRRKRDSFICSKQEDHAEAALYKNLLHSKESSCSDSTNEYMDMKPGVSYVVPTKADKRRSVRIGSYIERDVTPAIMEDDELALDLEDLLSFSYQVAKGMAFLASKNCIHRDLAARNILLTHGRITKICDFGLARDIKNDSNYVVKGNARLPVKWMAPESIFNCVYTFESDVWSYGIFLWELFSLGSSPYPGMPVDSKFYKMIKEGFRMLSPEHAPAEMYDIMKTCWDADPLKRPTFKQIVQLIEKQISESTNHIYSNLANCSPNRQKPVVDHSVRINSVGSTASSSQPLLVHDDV
Summary of the method: as §3

Human PBMC = assay: Cell proliferation assay; type: cell-based; conditions: read-out: Cell growth inhibition IC50, human lymphocyte, 72 hours
Summary of the method: as §1

Kasumi-1 = assay: Cell proliferation assay; type: cell-based; conditions: Homo sapiens, Kasumi 1, 72 h, read-out: Cell growth inhibition IC50
Summary of the method: as §1

- IC50 (SMMC-7721): 1000 to 10000 nM
- IC50 (Abl (T315I)): 65 ± 6.2 nM
- IC50 (Ba/F3-Bcr-abl^T315I): 18.5 ± 12 nM
- IC50 (PDGFRβ): 106 nM
- Ki (Abl enzyme [3]): 7.3 nM
- Ki' (Abl enzyme [3]; enzyme-ATP complex): 775 nM
- AUC(0-inf) [4]: 5420 ng·h/mL
- Cmax [4]: 303 ng/mL
- Tmax [4]: 6.67 h
- half-life [4]: 8.83 h
- phosphorylation of Bcr-Abl kinase ([5]; 10 nM): significantly suppressed
- phosphorylation of Bcr-Abl kinase ([5]; 100 nM): totally blocked
- duration of blockage of phosphorylation of Bcr-Abl and Crkl ([5]; time course, 100 nM): at least 24 hours
- IC50 (HL-60): 1000 to 10000 nM
- IC50 (EGFR): 130 nM
- IC50 [6]: > 10000 nM
- IC50 (MKN-45): 1000 to 10000 nM
- IC50 (VEGFR2): 48.9 nM
- IC50 (PC-3): 1000 to 10000 nM
- IC50 (Abl (WT)): 21.3 ± 1.1 nM
- IC50 (MV-4-11): 232 ± 55 nM
- koff (Abl enzyme [9]): 5.37e-05 s⁻¹
- IC50 (Abl enzyme [9]; IC50 for Abl kinase, Normal (no preincubation, 0 min)): 12.1 nM
- decrease of IC50 after preincubation (Abl enzyme [9]; from 12.1 nM to 1.3 nM, 120 min): 9 fold
- concentration at 2 h [10]: 254 ng/mL
- IC50 (Ba/F3-Bcr-abl^WT): 1.6 ± 0.3 nM
- IC50 (c-Kit): 9.2 nM
SMILES: Cc1ccc(NC(=O)c2ccc3c(c2)CC[C@@H]3N2CCN(C)CC2)cc1C#Cc1cnc2ccc(Cl)nn12 [CT-721, (S)-N-(3-((6-chloroimidazo[1,2-b]pyridazin-3-yl)ethynyl)-4-methylphenyl)-1-(4-methylpiperazin-1-yl)-2,3-dihydro-1H-indene-5-carboxamide]
- late-phase apoptosis (K562 cells [1]): late-phase apoptosis was also observed
- phosphorylation of Crkl (phosphorylation of Crkl): significantly inhibited
- tumor growth inhibition (K562 xenograft; K562 xenograft, 5 mg/kg PO QD): 51.4%
- tumor growth inhibition (K562 xenograft; K562 xenograft, 15 mg/kg PO QD, 12 days): 76%
- mice completely cured, tumors disappeared completely (K562 xenograft; K562 xenograft, 45 mg/kg PO QD, 9 days, p < 0.01): 90%
- body weight of xenograft mice (K562 xenograft; K562 xenograft, 5, 15 and 45 mg/kg): without causing significant bodyweight loss
- cell cycle arrest (K562 cells [2]): pronounced G0/G1 phase arrest
- tumor growth (KU812 xenograft; after 5 days): notably inhibited with partial regression observed
- treated mice with complete tumor regression (KU812 xenograft; after 8 days): 50%
- treated mice with complete tumor regression (KU812 xenograft; after 18 days): 80%
- body weight of xenograft mice (KU812 xenograft; compared to the vehicle group): no significant body weight loss
- Bcr-Abl and ERK phosphorylation in tumor [7]: almost complete inhibition
- levels of phosphorylated ERK1/2 and STAT5 [8]: dose-dependently repressed
- IC50 (Human PBMC): 1000 to 10000 nM
- IC50 (Kasumi-1): 53 ± 6 nM
